Screening data: PubChem, The Scripps Research Institute Molecular Screening Center
The list is not random: actives were taken first. Their share in the collection is about 2.8%.
PAFAH1B3 inh: blocks human PAF acetylhydrolase 1B catalytic subunit 3 | inhibition, % at 3.39 µM | AID 492972 | 340,000 compounds, 0.28% hits | Q15102 | recombinant PAFAH1B3, FP-rhodamine probe, fluorescence polarization;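 active = inhibition above the screen-wide average of all tested compounds plus 3 SD, cut at about 25% in these data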;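 also: 0% = enzyme with DMSO only and 100% = wells lacking PAFAH1B3 protein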
ARFGAP1 inhibitor: inhibitors of rat ARFGAP1; Q62848; Arfgap1-stimulated ARF1 GTP hydrolysis, GDP FP detection; inhibition, % at 16.5 µM; 360,000 compounds, 0.26% hits; AID 651572;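 active = inhibition above a per-plate limit, mean inhibition of low control wells plus 3 SD, cut at about 25% in these data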;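 also: 0% = DMSO wells with enzyme and 100% = wells lacking Arfgap1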
Target sequence (Q62848 1-136 limits assumed): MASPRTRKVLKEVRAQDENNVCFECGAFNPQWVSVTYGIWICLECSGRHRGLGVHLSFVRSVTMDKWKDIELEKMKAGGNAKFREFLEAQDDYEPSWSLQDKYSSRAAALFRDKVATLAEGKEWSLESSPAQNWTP
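Assay system: Rat Arfgap1 GAP domain (His6, aa 1-136), purified enzyme | Buffer or medium: HEPES 25 mM pH 7.5, NaCl 150 mM, MgCl2, DTT | Schedule: GTP hydrolysis reaction 2 h at 25 °C | Signal: FP of antibody-bound GDP Alexa 633 tracer, ex 620/em 688 nm | Measure: Percent inhibition of Arfgap1-stimulated GTP hydrolysis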
PAFAH2 inh: inhibitors of human PAFAH2; AID 492956; 340,000 compounds, 0.99% hits; inhibition, % at 3.39 µM; recombinant PAFAH2, FP-rhodamine activity probe, fluorescence polarization; Q99487;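 active = inhibition above the mean over all tested compounds plus 3 SD, cut at about 30% in these data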;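 also: inhibitors block probe labeling of enzyme so polarization drops; 0% = enzyme with DMSO and 100% = wells lacking PAFAH2 protein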
ASAP1 inh: blocks human ASAP1-stimulated Arf1 GTP hydrolysis. GDP FP detection. inhibition, % at 16.5 µM. 360,000 compounds, 0.19% hits. AID 624377; in the data active = inhibition above about 25%;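 also: 0% = vehicle with enzyme and substrate and 100% = no enzyme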
pPAFAH FP inh: pPAFAH (human) enzyme inhibition | Q13093 | recombinant pPAFAH, FP-rhodamine probe fluorescence polarization | inhibition, % at 3.39 µM | 330,000 compounds, 1.5% hits | AID 463082;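 active = inhibition above the mean inhibition across the screen plus 3 SD, cut at about 25% in these data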;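 also: inhibitors block binding of the rhodamine activity-based probe so polarization drops; 0% = enzyme with DMSO and 100% = wells lacking pPAFAH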
Target sequence (Q13093 whole entry, looked up): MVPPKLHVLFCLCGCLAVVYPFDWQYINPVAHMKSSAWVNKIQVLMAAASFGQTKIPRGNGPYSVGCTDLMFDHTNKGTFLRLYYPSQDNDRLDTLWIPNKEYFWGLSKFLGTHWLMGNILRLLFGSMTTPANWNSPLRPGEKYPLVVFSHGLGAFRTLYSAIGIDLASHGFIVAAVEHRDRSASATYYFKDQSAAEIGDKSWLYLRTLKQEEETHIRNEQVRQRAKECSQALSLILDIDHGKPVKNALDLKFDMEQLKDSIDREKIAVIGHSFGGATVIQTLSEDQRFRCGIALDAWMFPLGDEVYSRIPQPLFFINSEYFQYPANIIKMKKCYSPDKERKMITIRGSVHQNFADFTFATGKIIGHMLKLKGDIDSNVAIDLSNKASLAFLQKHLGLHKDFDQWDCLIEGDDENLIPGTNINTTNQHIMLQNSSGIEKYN
PAFAH1B2 inh: blocks human PAF acetylhydrolase 1b catalytic subunit 2 | P68402 | recombinant PAFAH1B2, FP-rhodamine activity probe, fluorescence polarization | inhibition, % at 3.39 µM | 340,000 compounds, 1.2% hits;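 active = inhibition above the mean of all tested compounds plus 3 SD, cut at about 24% in these data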;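 also: 0% = enzyme with DMSO and 100% = wells lacking PAFAH1B2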
PAFAH2 FP conf: PAFAH2 (human) inhibition, confirmed; shares compounds with PAFAH2 inh; recombinant PAFAH2, FP-rhodamine activity probe, fluorescence polarization; inhibition, % at 3.39 µM; 2,300 compounds, 65% hits; AID 493030;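 active = mean inhibition over three repeats above a set limit taken from the earlier primary screen, cut at about 30% in these data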;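 also: inhibitor blocks binding of rhodamine activity probe so polarization falls; 0% = enzyme with DMSO and 100% = wells lacking PAFAH2 protein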
* = called active by the depositor; x = no result given.

SMILES | PAFAH1B3 inh | ARFGAP1 inhibitor | PAFAH2 inh | ASAP1 inh | pPAFAH FP inh | PAFAH1B2 inh | PAFAH2 FP conf
COCC(=O)c1[nH]c2ccccc2c1C | 6.0 | 3.5 | 1.7 | 13.3 | 1.1 | -1.5 | x
COC(=O)c1c(NC(=O)C2CC=CCC2C(=O)O)sc(C)c1C (centres undefined) | 6.9 | 5.6 | 0.8 | -1.8 | 5.3 | 0.7 | x
O=C(NNC(=S)Nc1ccccc1)c1cc(-c2cccnc2)nc2ccccc12 | 8.6 | 15.5 | -0.5 | 19.1 | 23.8 | 7.5 | x
O=C(COC(=O)c1ccc(NS(=O)(=O)c2ccc3c(c2)OCCO3)cc1)NC1CC1 | 1.6 | -3.1 | 63.6* | -14.7 | 9.3 | -0.4 | 51.1*
O=C(NCCc1ccccc1F)C1CC(=O)N(c2cccc(C(F)(F)F)c2)C1 (centres undefined) | 3.9 | 17.4 | -0.3 | 0.5 | x | 4.6 | x
Cc1ccc(NC(=O)COC(=O)C2=COCCO2)cc1 | 2.2 | 4.6 | 46.9* | -7.8 | 3.5 | 1.5 | 38.7*
CCOc1ccccc1NS(=O)(=O)c1ccc2c(c1)N(C)CCO2 | -4.1 | 4.6 | 5.1 | 6.3 | -1.5 | 0.1 | x
CCOc1ccc(NC(=O)c2sc3nc(N4CCOCC4)c4c(c3c2N)CC(C)(C)OC4)cc1 | 0.6 | -2.1 | -5.2 | -5.5 | 2.6 | 2.1 | x
CC1CC1C(=O)OCC(=O)NCc1ccccc1Cl (centres undefined) | 17.8 | -2.1 | 68.4* | -0.4 | 6.2 | 3.5 | 55.7*
CCOC(=O)[C@]12CCC=C1N(Cc1ccc(Cl)cc1Cl)C(=O)[C@H](CC(=O)NCc1ccccc1)C2 | x | 7.3 | x | 9.4 | x | x | x
COc1ccc(C(=O)COC(=O)c2ccc(N(C)C)cc2)cc1 | -0.6 | -11.0 | 5.0 | -1.6 | 5.6 | -1.6 | x
CCOC(=O)N[C@@H](CC(C)C)C(=O)N1CCC[C@H]1C(=O)NCc1ccccc1 | x | -0.6 | x | 5.2 | x | x | x
CS(=O)(=O)c1ccc(C(=O)OCC(=O)Nc2cccc(S(=O)(=O)N3CCCC3)c2)cc1 | 2.8 | -5.6 | -1.7 | -0.2 | -2.2 | -0.6 | x
Cc1ccc(C(=O)OCc2nnc(-c3ccccc3)o2)cc1S(=O)(=O)N1CCOCC1 | 11.1 | 9.7 | 61.1* | 3.1 | 3.2 | 4.9 | 47.0*
COc1ccc(S(=O)(=O)N2CCCCCC2)cc1 | 8.3 | 1.8 | 4.4 | 13.8 | 4.7 | 3.3 | x
COC(=O)C1=C(C)N(Cc2ccccc2C(F)(F)F)C(=NCc2ccccc2C(F)(F)F)NC1c1cccc(F)c1 (centres undefined) | x | 8.8 | x | -6.0 | x | x | x
Cc1ccc(S(=O)(=O)N2CCCCC2)cc1NC(=O)COC(=O)c1c(F)cccc1F | 6.5 | 5.9 | 37.7* | 3.5 | 6.1 | -3.2 | 23.4
O=c1cc(-c2ccccc2)[nH]n1-c1nc2ccccc2s1 | 17.1 | -12.3 | 41.8* | 9.8 | 15.3 | 3.2 | 47.2*
Cc1ccc(C)c(N(C)S(=O)(=O)c2ccc3[nH]cc(C(=O)NCCN4CCOCC4)c(=O)c3c2)c1 | -2.9 | -5.2 | 5.9 | -0.8 | 4.7 | -0.3 | x
CC1CCCC(NC(=O)c2ccc3c(c2)OCCO3)C1C (centres undefined) | 1.1 | 6.0 | 28.5 | -8.5 | 2.6 | 4.1 | x
O=C(NC1CCCCC1)c1cc(-c2cccs2)on1 | -1.9 | -1.0 | 1.5 | -1.9 | -5.1 | -2.2 | x
O=C(COC(=O)c1ccc(NC(=O)C2CC=CCC2C(=O)O)cc1)c1ccccc1 (centres undefined) | 7.1 | 2.7 | 31.5* | 0.6 | -1.1 | 8.4 | 31.3*
COc1ccc(NS(=O)(=O)c2cccc(NC(=O)c3ccc(Cl)nc3)c2)cc1 | -10.0 | 4.1 | -10.9 | -2.5 | 16.6 | 1.1 | x
CNc1ncn(-c2c(C)cccc2C)c(=O)n1 | x | 3.3 | x | 11.3 | x | x | x
O=C(COc1ccc2c(c1)OCO2)Nc1ccccc1F | 8.0 | 2.5 | 4.1 | -14.4 | 7.8 | 1.7 | x
SMILES | PAFAH1B3 inh | ARFGAP1 inhibitor | PAFAH2 inh | ASAP1 inh | pPAFAH FP inh | PAFAH1B2 inh | PAFAH2 FP conf
Cc1ccc(C(=O)OCC(=O)NN2C(=O)NC3(CCC(C)CC3)C2=O)cc1 (centres undefined) | 0.7 | 6.4 | 74.1* | 2.3 | 15.0 | -2.9 | 54.2*
O=C(COC(=O)/C=C/c1ccccc1)Nc1cc(C(F)(F)F)ccc1N1CCOCC1 | 4.0 | 19.4 | 55.6* | -16.8 | 3.9 | -1.4 | 57.4*
CCOc1cc2c3c(c1)C(C)=CC(C)(C)N3C(=O)C2=O | 8.7 | 0.8 | 1.2 | 16.1 | 3.0 | 5.6 | x
O=C(Nc1cccc(-c2cnc3ccccc3n2)c1)c1ccccc1 | -2.3 | 7.4 | 10.5 | 4.3 | 2.4 | 1.6 | x
CC(C)NC(=O)C1(C)CCCN1C(=O)c1ccccc1Br (centres undefined) | x | 0.7 | x | -2.1 | x | x | x
CCCCn1c(SCC(=O)NC2CCS(=O)(=O)C2)nc2ccccc2c1=O (centres undefined) | 7.2 | 5.0 | 5.8 | 2.0 | 5.1 | 3.8 | x
Cc1ccccc1SCC(=O)NCC1(N2CCCCC2)CCCCC1 | x | -16.7 | x | 5.4 | x | x | x
CC(=O)Nc1ccc(C(=O)OCC(=O)NCc2ccccc2)cc1 | 8.4 | 7.9 | 55.5* | 4.8 | -5.5 | 2.4 | 45.7*
CCCCN(C=O)c1c(CC)nc2ccc(C(=O)NCCOc3ccc(OC)cc3)cn12 | x | 17.5 | x | -2.8 | x | x | x
CCCNC(=O)COC(=O)c1ccc(OCC(=O)Nc2ccccc2OC)c(OC)c1 | -6.0 | -1.8 | 51.4* | 10.9 | -2.0 | 0.0 | 44.8*
O=C(Nc1ccc(Oc2ccc(NC(=O)Nc3ccccc3Cl)cc2)cc1)Nc1ccccc1Cl | 6.4 | 6.2 | 55.2* | 7.8 | 1.2 | 2.3 | 27.0
COc1ccc(S(=O)(=O)C(C#N)c2nc3ccccc3nc2N2CCCC(C)C2)cc1 (centres undefined) | 6.7 | 1.7 | 30.6* | -3.1 | 0.9 | 7.3 | 21.2
COc1ccc(Cl)cc1C(=O)O/N=C(\N)c1ccc(Cl)cc1 | 6.7 | -0.2 | 2.6 | -1.0 | -1.1 | -1.0 | x
O=C(COc1ccc(Cl)cc1)N1CCN(S(=O)(=O)c2ccccc2)CC1 | 2.4 | -0.7 | 12.3 | 7.4 | 3.2 | 1.9 | x
O=C(COC(=O)c1ccc(O)cc1)Nc1cc(S(=O)(=O)N2CCOCC2)ccc1Cl | -1.7 | -0.4 | 65.4* | 7.6 | 4.9 | 3.1 | 53.8*
CC(=O)OCC1=C(C(=O)O)N2C(=O)[C@@H](NC(=O)Cc3cccs3)[C@H]2SC1 | 5.3 | 10.8 | 39.1* | 7.1 | 15.7 | 5.2 | 23.7
Cc1ccc(NC(=O)COC(=O)c2ccc3c(c2)NC(=O)C2CCCN32)cc1 (centres undefined) | -13.0 | 11.2 | 68.4* | -10.5 | 5.6 | -9.6 | 75.6*
Cc1cc(C(F)(F)F)nn1CC(=O)NNC(=S)Nc1ccc(Cl)cc1 | -0.3 | 4.8 | 9.6 | 3.1 | 1.0 | 5.4 | x
COc1ccc(C(=O)OCC(=O)Nc2cccc(S(=O)(=O)N3CCCCCC3)c2)cc1[N+](=O)[O-] | -2.0 | -12.9 | 38.3* | 8.0 | x | -4.2 | 25.7
CN(C)c1ccc(C(=O)OCC(=O)NCC2CCCO2)cc1 (centres undefined) | 2.3 | -3.2 | 61.7* | 8.3 | 7.8 | 1.2 | 56.4*
